Assay results from ChEMBL document CHEMBL5260806, “Hydrogen peroxide activated quinone methide precursors with enhanced DNA cross-linking capability and cytotoxicity towards cancer cells” (Eur J Med Chem, 2017).
Activity calls are given as the source filed them. No cut-off for these calls is given here.

How the values were obtained:
[1] = tested on: K562; test: Anticancer activity against human K562 cells assessed as cell growth inhibition incubated for 48 hrs by sulforhodamine B assay; type: functional
How it was run: (§1)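 NCI-60 screen: cell lines grown in RPMI 1640 with 5% FBS and 2 mM L-glutamine, plated in 96-well plates at 5,000–40,000 cells/well depending on doubling time. Each line has one single-dose arm at 10 µM and one dose-response arm giving GI50.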

[2] = tested on: UACC-257; test: Anticancer activity against human UACC-257 cells assessed as cell growth inhibition at 10 uM incubated for 48 hrs by sulforhodamine B assay; type: functional; conditions: read-out: GI
[3] = tested on: SR; test: Anticancer activity against human SR cells assessed as cell growth inhibition incubated for 48 hrs by sulforhodamine B assay; type: functional
[4] = tested on: SK-OV-3; test: Anticancer activity against human SK-OV-3 cells assessed as cell growth inhibition at 10 uM incubated for 48 hrs by sulforhodamine B assay; type: functional; conditions: read-out: GI
How it was run: (§2)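 NCI DTP 60-cell-line screen run at National Cancer Institute. Cells grown in RPMI 1640 with 5% fetal bovine serum and 2 mM L-glutamine, seeded at 5,000–40,000 cells/well depending on doubling time. Single-dose screen at 10 µM gives growth percentage; dose-response series gives GI50.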

[5] = tested on: SN12C; test: Anticancer activity against human SN12C cells assessed inhibition of cell growth after 48 hrs by CellTiter-Glo luminescent assay; type: functional, cell-based
How it was run: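 Renal lines grown in RPMI 1640 with 5% FBS and 2 mM L-glutamine, seeded into 384-well plates at 5,000–10,000 cells/well, held 2–3 h at 37 °C, 5% CO2. DMSO stocks (20 mM) serially halved ten times and added at 1:100. Cells exposed 48 h at 37 °C; CellTiter-Glo added, 10 min at room temperature, luminescence read.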

[6] = tested on: IGROV-1; test: Anticancer activity against human IGROV-1 cells assessed as cell growth inhibition incubated for 48 hrs by sulforhodamine B assay; type: functional; how it was run: as §1
[7] = tested on: Malme-3M; test: Anticancer activity against human Malme-3M cells assessed as cell growth inhibition incubated for 48 hrs by sulforhodamine B assay; type: functional; how it was run: as §2
[8] = tested on: A549; test: Anticancer activity against human A549 cells assessed as cell growth inhibition at 10 uM incubated for 48 hrs by sulforhodamine B assay; type: functional; conditions: read-out: GI; how it was run: as §1
[9] = tested on: SF-295; test: Anticancer activity against human SF-295 cells assessed as cell growth inhibition at 10 uM incubated for 48 hrs by sulforhodamine B assay; type: functional; conditions: read-out: GI; how it was run: as §2
[10] = tested on: U-251; test: Anticancer activity against human U-251 cells assessed as cell growth inhibition at 10 uM incubated for 48 hrs by sulforhodamine B assay; type: functional; conditions: read-out: GI
[11] = tested on: NCI-H23; test: Anticancer activity against human NCI-H23 cells assessed as cell growth inhibition incubated for 48 hrs by sulforhodamine B assay; type: functional; how it was run: as §2
[12] = tested on: ACHN; test: Anticancer activity against human ACHN cells assessed as cell growth inhibition incubated for 48 hrs by sulforhodamine B assay; type: functional; how it was run: as §1
[13] = tested on: SF-268; test: Anticancer activity against human SF-268 cells assessed as cell growth inhibition at 10 uM incubated for 48 hrs by sulforhodamine B assay; type: functional; conditions: read-out: GI; how it was run: as §2
[14] = tested on: CAKI-1; test: Anticancer activity against human CAKI-1 cells assessed as cell growth inhibition at 10 uM incubated for 48 hrs by sulforhodamine B assay; type: functional; conditions: read-out: GI; how it was run: as §1
[15] = tested on: BT-549; test: Anticancer activity against human BT-549 cells assessed as cell growth inhibition incubated for 48 hrs by sulforhodamine B assay; type: functional; how it was run: as §1
[16] = tested on: PC-3; test: Anticancer activity against human PC-3 cells assessed as cell growth inhibition incubated for 48 hrs by sulforhodamine B assay; type: functional; how it was run: as §2
[17] = tested on: MDA-MB-435; test: Anticancer activity against human MDA-MB-435 cells assessed as cell growth inhibition incubated for 48 hrs by sulforhodamine B assay; type: functional; how it was run: as §2
[18] = tested on: MOLT-4; test: Anticancer activity against human MOLT-4 cells assessed as cell growth inhibition at 10 uM incubated for 48 hrs by sulforhodamine B assay; type: functional; conditions: read-out: GI; how it was run: as §2
[19] = tested on: TK-10; test: Anticancer activity against human TK-10 cells assessed as cell growth inhibition incubated for 48 hrs by sulforhodamine B assay; type: functional
[20] = tested on: SK-MEL-28; test: Anticancer activity against human SK-MEL-28 cells assessed as cell growth inhibition at 10 uM incubated for 48 hrs by sulforhodamine B assay; type: functional; conditions: read-out: GI; how it was run: as §2
[21] = tested on: PC-3; test: Anticancer activity against human PC-3 cells assessed as cell growth inhibition at 10 uM incubated for 48 hrs by sulforhodamine B assay; type: functional; conditions: read-out: GI; how it was run: as §2
[22] = tested on: NCI/ADR-RES; test: Anticancer activity against human NCI/ADR-RES cells assessed as cell growth inhibition at 10 uM incubated for 48 hrs by sulforhodamine B assay; type: functional; conditions: read-out: GI; how it was run: as §2
[23] = tested on: Hs-578T; test: Anticancer activity against human Hs-578T cells assessed as cell growth inhibition incubated for 48 hrs by sulforhodamine B assay; type: functional; how it was run: as §1
[24] = tested on: IGROV-1; test: Anticancer activity against human IGROV-1 cells assessed as cell growth inhibition at 10 uM incubated for 48 hrs by sulforhodamine B assay; type: functional; conditions: read-out: GI; how it was run: as §1
[25] = tested on: CLL cell; test: Induction of DNA damage in chronic lymphocytic leukemia patient lymphocytes assessed as apoptosis rate at 10 uM after 24 hrs by annexin/PI staining based flow cytometry; type: functional; conditions: Homo sapiens
[26] = tested on: SW-620; test: Anticancer activity against human SW620 cells assessed as cell growth inhibition incubated for 48 hrs by sulforhodamine B assay; type: functional
[27] = tested on: SN12C; test: Anticancer activity against human SN12C cells assessed as cell growth inhibition incubated for 48 hrs by sulforhodamine B assay; type: functional
[28] = tested on: CLL cell; test: Induction of DNA damage in chronic lymphocytic leukemia patient lymphocytes assessed as gamma-H2Ax phosphorylation at Ser139 residue at 10 uM after 24 hrs by FITC-staining based flow cytometry; type: functional; conditions: Homo sapiens
How it was run: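 Patient CLL lymphocytes, Ficoll-hypaque isolated, in RPMI with 10% autologous plasma, untreated or exposed to 10 µM for 24 h. Cells washed in PBS, fixed in ice-cold 70% ethanol and held at −20 °C. Then permeabilised, stained with FITC anti-H2AX Ser139 antibody and read by flow cytometry.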

[29] = tested on: CCRF-CEM; test: Anticancer activity against human CCRF-CEM cells assessed as cell growth inhibition incubated for 48 hrs by sulforhodamine B assay; type: functional; how it was run: as §1
[30] = tested on: OVCAR-3; test: Anticancer activity against human OVCAR-3 cells assessed as cell growth inhibition at 10 uM incubated for 48 hrs by sulforhodamine B assay; type: functional; conditions: read-out: GI; how it was run: as §2
[31] = tested on: OVCAR-8; test: Anticancer activity against human OVCAR-8 cells assessed as cell growth inhibition at 10 uM incubated for 48 hrs by sulforhodamine B assay; type: functional; conditions: read-out: GI; how it was run: as §2
[32] = tested on: SF-539; test: Anticancer activity against human SF-539 cells assessed as cell growth inhibition at 10 uM incubated for 48 hrs by sulforhodamine B assay; type: functional; conditions: read-out: GI; how it was run: as §2
[33] = tested on: UO-31; test: Anticancer activity against human UO-31 cells assessed as cell growth inhibition at 10 uM incubated for 48 hrs by sulforhodamine B assay; type: functional; conditions: read-out: GI
[34] = tested on: 786-0; test: Anticancer activity against human 786-0 cells assessed inhibition of cell growth after 48 hrs by CellTiter-Glo luminescent assay; type: functional, cell-based; conditions: 786-0, 48 h
How it was run: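 Renal lines grown in RPMI 1640 with 5% FBS and 2 mM L-glutamine, plated at 5,000–10,000 cells/well in 384-well plates and held 2–3 h at 37 °C, 5% CO2. Compounds were made as 20 mM DMSO stocks, given as ten 2-fold serial dilutions diluted 1:100 into cells, and incubated 48 h. Read-out was CellTiter-Glo luminescence after 10 min at room temperature.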

[35] = tested on: HCC 2998; test: Anticancer activity against human HCC 2998 cells assessed as cell growth inhibition at 10 uM incubated for 48 hrs by sulforhodamine B assay; type: functional; conditions: read-out: GI; how it was run: as §1

## COc1cc(CBr)c(B2OC(C)(C)C(C)(C)O2)c(CBr)c1
[1]
  GI50: 2000 nM
[2]
  inhibition of growth at 10 µM: < 50%
[3]
  GI50: 2000 nM
[4]
  inhibition of growth at 10 µM: < 50%
[5]
  IC50: 18600 nM
[6]
  GI50: 2000 nM
[7]
  GI50: 2000 nM
[8]
  inhibition of growth at 10 µM: < 50%
[9]
  inhibition of growth at 10 µM: < 50%
[10]
  inhibition of growth at 10 µM: < 50%
[11]
  GI50: 2000 nM
[12]
  GI50: 2000 nM
[13]
  inhibition of growth at 10 µM: < 50%
[14]
  inhibition of growth at 10 µM: < 50%
[15]
  GI50: 2000 nM
[16]
  GI50: 2000 nM
[17]
  GI50: 2000 nM
[18]
  inhibition of growth at 10 µM: < 50%
[19]
  GI50: 2000 nM
[20]
  inhibition of growth at 10 µM: < 50%
[21]
  inhibition of growth at 10 µM: < 50%
[22]
  inhibition of growth at 10 µM: < 50%
[23]
  GI50: 2000 nM
[24]
  inhibition of growth at 10 µM: < 50%
[25]
  Activity: Active
[26]
  GI50: 2000 nM
[27]
  GI50: 2000 nM
[28]
  Activity: Active
[29]
  GI50: 2000 nM
[30]
  inhibition of growth at 10 µM: < 50%
[31]
  inhibition of growth at 10 µM: < 50%
[32]
  inhibition of growth at 10 µM: < 50%
[33]
  inhibition of growth at 10 µM: < 50%
[34]
  IC50: 10800 nM
[35]
  inhibition of growth at 10 µM: < 50%
